Most compounds without a hit are left out; they make up all but 3.9% or so of the library.
XBP1 UPR activ – activators of adaptive XBP1 UPR arm, primary screen, cell-based, CHO-XBP1 luciferase reporter, luminescence, uHTS. IRE1-XBP1 UPR activation; percent of tunicamycin response, DMSO as zero. activation, % at 20 µM. 0.33% of 330,000 active;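 active = versus positive control, 20 µM dose yields 30% or more activation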;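 also: 100% = tunicamycin at 10 µg/mL and 0% = DMSO only wells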
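Material – CHO cell line with stable XBP1 luciferase reporter · Buffer or medium – F12 plus 10% FBS · Compound – single point, 20 µM final compound, 1% DMSO · Schedule – 16-18 h cell attachment at 37 °C, then 6 h compound exposure · Signal – Steady-Glo luminescence read · Benchmarks – high control tunicamycin 10 µg/mL final, low control DMSO vehicle only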
TIM10 inh – growth inhibitors of isogenic TIM10 control yeast, primary screen, counter-screen for tim10-1 yeast inhibitor project, luminescence, uHTS; S. cerevisiae TIM10 strain growth, BacTiter-Glo luminescence, 24 h; inhibition, % at 10 µM; 1.4% of 330,000 active;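 active = inhibition of 40% or more at the single tested concentration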;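 also: wild-type TIM10 isogenic control strain grown at permissive 25 °C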
tim23-1 inh – growth inhibitors of tim23-1 mutant yeast, primary screen, luminescence, uHTS | 1.3% of 330,000 active | inhibition, % at 20 µM | S. cerevisiae tim23-1 growth, BacTiter-Glo luminescence, 24 h | AID 463212, 2010;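 active = growth inhibition of the mutant yeast at or above 50%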;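 also: temperature-sensitive mutant grown at 25 °C; plate controls were DMSO-treated mutant yeast for no effect and medium wells lacking yeast for full effect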
tim10-1 inh – growth inhibitors of tim10-1 mutant yeast, primary screen, luminescence, uHTS; inhibition, % at 20 µM; S. cerevisiae tim10-1 ts strain growth, BacTiter-Glo, 24 h; 2.2% of 330,000 active;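 active = inhibition of at least 40%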;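 also: mutant grown at 25 °C; 0% = DMSO wells with yeast and 100% = wells holding no yeast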
UPR CHOP act – activators of apoptotic CHOP UPR arm, primary screen, cell-based, CHO-CHOP luciferase reporter, luminescence, uHTS. activation, % at 10 µM. AID 449763, 2010. 0.34% of 330,000 active. UPR activation; percent of tunicamycin response over DMSO baseline;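 active = at 10 µM dose, activation of 40% or more, normalized to positive control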;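 also: 100% = tunicamycin at 10 µg/mL and 0% = DMSO alone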
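Test system: CHO-CHOP cells, stable luciferase reporter of PERK-eIF2a-CHOP signalling | Quantity: 500 CHO-CHOP cells per well | Buffer or medium: F12 plus 10% serum | Compound dosing: 10 µM single point, 0.5% DMSO | Schedule: 6 h compound treatment, 37 °C | Signal: Luciferase luminescence | Control set: Tunicamycin high control, DMSO low control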
tim23-1 conf – tim23-1 mutant yeast growth inhibitors, confirmation, luminescence, single concentration; shares compounds with tim23-1 inh; inhibition, % at 20 µM; 83% of 4,400 active; S. cerevisiae tim23-1 growth, BacTiter-Glo luminescence, 24 h;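 active = inhibition above about 39% in either of two replicate wells at 20 µM, limit read from the data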;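 also: temperature-sensitive tim23-1 mutant grown at 25 °C; 0% = DMSO wells with yeast and 100% = medium wells without yeast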
Numbers without * were called inactive; . = no result shown; ! = repeats disagree.

SMILES | XBP1 UPR activ | TIM10 inh | tim23-1 inh | tim10-1 inh | UPR CHOP act | tim23-1 conf
COc1cc(S(=O)(=O)n2nnc3ccccc32)c(OC)cc1Cl | -1.7 | 25.3 | 61.2* | 39.9 | 5.3 | 56.4*
O=C1Nc2ccccc2/C1=C/c1cnc(-c2ccccc2)[nH]1 | 1.2 | 2.8 | -2.8 | -1.7 | 4.9 | .
O=C(O)CC(c1ccccc1)N1C(=O)c2cccc([N+](=O)[O-])c2C1=O (centres undefined) | -4.0 | -11.5 | 10.6 | 8.7 | -0.4 | .
Cc1ccc(-c2nn(-c3ccccc3)cc2/C=N/O)cc1 | -1.0 | 15.2 | 58.9* | 29.7 | 2.7 | 37.8*
Cc1ccc(-c2nnc(NC3CCCC3)s2)cc1 | -2.9 | 14.9 | 52.9* | 16.5 | 2.7 | 41.8*
O=C(Nc1ccc(NC(=O)c2ccc([N+](=O)[O-])o2)cc1Cl)c1ccco1 | -5.3 | 26.5 | 47.5 | -6.3 | 7.5 | .
Cn1c(=O)c2c(nc(Cl)n2CC(=O)NC2(C#N)CCCCC2)n(C)c1=O | 0.8 | 13.8 | -3.2 | 10.1 | -1.5 | .
CCC1CCc2sc(C(=O)N(C)CC(=O)Nc3ccc(OC)cc3)cc2C1 (centres undefined) | 0.0 | 0.5 | 50.6* | 32.7 | -0.5 | 45.0*
COc1ccc(CCCNC(=O)C2CCC(=O)N(CCc3cccc(F)c3)C2)cc1 (centres undefined) | -1.5 | 2.1 | -6.3 | 12.1 | 0.2 | .
Cc1ccc(NC(=O)c2ccc3c(c2)OCCO3)cc1C | -11.0 | 33.0 | 63.6* | 14.9 | -3.1 | 62.6*
CN(C(=O)c1ccco1)c1nnc(C23CC4CC(CC(C4)C2)C3)s1 | 8.1 | 12.5 | 55.3* | 20.2 | 7.0 | 59.0*
CCOC(=O)c1cccc(NC(=O)C2(S(=O)(=O)c3ccc(Cl)cc3)CC2)c1 | -1.5 | 17.8 | 18.3 | 18.9 | -0.1 | .
COc1ccc(S(=O)(=O)N2CCC(C(=O)Oc3cccc(C)c3)CC2)cc1OC | -4.2 | 12.0 | 21.0 | 3.4 | 1.4 | .
COC(=O)c1[nH]c2cc(OC)ccc2c1NC(=O)CCN1CCCC(C)(C)C1 | 0.0 | -12.1 | 73.9* | -1.0 | -2.4 | 10.7
COc1cccc(NC(=O)c2cc3cccc(OC)c3o/c2=N\O)c1 | 1.2 | 10.6 | 57.5* | 15.5 | 7.7 | 47.1*
CSc1nc2ccc(NS(=O)(=O)c3ccc(Br)s3)cc2s1 | 2.3 | 28.1 | 60.8* | 29.4 | 0.4 | 62.5*
Cc1ccc2c(c1)C(=O)C(=O)N2Cc1ccccc1 | 12.2 | 11.5 | 73.4* | 16.6 | 4.1 | 61.5*
CCOC(=O)c1sc2ncn(/N=C/c3ccc(O)c(OC)c3)c(=O)c2c1C | -1.9 | 17.1 | 15.2 | -4.7 | 0.4 | .
O=C(Nc1nc2ccc(S(=O)(=O)N3CCCCC3)cc2s1)C1CCCO1 (centres undefined) | 1.0 | 33.5 | 52.5* | 39.7 | -0.6 | 46.9*
Cc1cc(N2CCC(C)CC2)n2nc(C)c(-c3ccccc3)c2n1 | -1.4 | 38.3 | 9.7 | 25.9 | 1.1 | .
COC(=O)[C@]1(Cc2ccccc2)N[C@H](CN(C)S(=O)(=O)c2ccc(-c3ccccc3)cc2)[C@@H]2C(=O)N(Cc3ccccc3)C(=O)[C@@H]21 | 2.0 | 1.4 | 6.0 | 13.0 | -0.8 | .
CC(/C=N/NC(=O)c1cccs1)=C\c1ccccc1 | 0.5 | 7.5 | 53.5* | -15.6 | 3.2 | 48.0*
Cc1ccc(F)c(CNC(=O)C2CCC(=O)N(Cc3ccccn3)C2)c1F (centres undefined) | -1.2 | -4.7 | -2.9 | -8.9 | 1.4 | .
CC1CCN(S(=O)(=O)CCNC(=O)c2ccc(F)cc2)CC1 | 0.2 | -11.2 | 6.8 | 2.4 | -1.0 | .
CC(C)Oc1cccc(C(=O)NC(=S)Nc2cccnc2)c1 | -3.5 | 15.1 | 27.1 | 19.1 | 5.2 | .
SMILES | XBP1 UPR activ | TIM10 inh | tim23-1 inh | tim10-1 inh | UPR CHOP act | tim23-1 conf
CC1CCCCN1C(=O)Nc1cccc(Cl)c1 (centres undefined) | 4.8 | 17.3 | 51.4* | 16.4 | 0.9 | 48.0*
O=C(COC(=O)COc1ccc(Cl)cc1)NCCCc1ccccc1 | -1.7 | 2.6 | 15.9 | 2.1 | -1.9 | .
Nc1ccc(Sc2ccc([N+](=O)[O-])cc2)cc1 | 1.5 | 27.4 | 25.2 | 30.8 | -1.3 | .
COC(=O)n1c(=S)oc2cc(Cl)ccc21 | -2.5 | 15.5 | 77.6* | 22.9 | -3.1 | 78.8*
CCC1CCc2sc(C(=O)NCC3CCCO3)cc2C1 (centres undefined) | -3.2 | 7.2 | 51.4* | 11.2 | 1.3 | 38.0
CCCn1c(SCC(=O)N2CCN(S(=O)(=O)c3ccc(Cl)cc3)CC2)n[nH]c1=O | -1.7 | 2.0 | 57.9* | 5.9 | -1.7 | 0.0
CC(=O)N1CCN(c2ccc(NC(=O)c3ccco3)cc2Cl)CC1 | 1.0 | -3.7 | 3.5 | -0.1 | 3.6 | .
CCOc1ccccc1N1CCN(CC(=O)Nc2ccnn2C2CCCC2)CC1 | -3.5 | 15.3 | 3.2 | 7.2 | -1.3 | .
Cc1cccc(-n2c(-c3ccco3)n[nH]c2=S)c1 | -0.9 | 3.2 | 17.7 | 16.4 | -0.6 | .
Oc1ccc(N=C/C=C/c2ccc(Br)cc2)cc1-c1nc2ccccc2s1 | 3.0 | 29.6 | 64.0* | 23.1 | 4.2 | 44.0*
O=C(NCC1COc2ccccc2O1)c1cc(S(=O)(=O)N2CCOCC2)ccc1F (centres undefined) | 0.1 | -0.9 | 10.0 | 13.9 | -0.1 | .
COc1ccc(-c2cc(-c3ccccc3O)[nH]n2)cc1 | -3.3 | 25.3 | 68.9* | 22.2 | 4.7 | 62.5*
Oc1ccccc1C1NN=C(c2ccccc2)S1 (centres undefined) | -3.4 | 27.9 | 58.3* | 14.4 | 1.5 | 54.2*
O=S(=O)(CCC1CCCCN1)c1ccccc1 (centres undefined) | -4.5 | -2.5 | 0.0 | -2.7 | 1.8 | .
Cn1nc(C(=O)NCc2ccccc2)c2c1-c1ccccc1S(=O)(=O)C2 | -1.9 | 7.2 | 16.4 | 16.3 | -2.1 | .
Cc1ccc(-c2onc3ccc(C(=O)/C=C/N(C)C)cc23)cc1 | -1.8 | 22.3 | 26.6 | 35.7 | 3.8 | .
Clc1ccc2[nH]c3c(c2c1)CCc1cn[nH]c1-3 | 2.5 | 28.3 | 20.6 | -0.4 | 3.5 | .
Cc1c2ccccc2nc2ccccc12 | 1.9 | 21.5 | 70.4* | 26.3 | 1.1 | 62.6*
S=c1[nH]nc(COc2ccccc2)n1/N=C/c1cccc(Cl)c1Cl | -1.5 | 39.0 | 61.2* | 31.6 | -0.7 | 44.4*
CC(C)c1nc2oc3c(NCc4cccnc4)ncnc3c2c2c1CCC2 | 21.2 | 10.1 | -9.6 | 25.6 | 0.6 | .
O=C(Nc1cccc(Br)c1)C1CCCC1 | -0.8 | 32.9 | 64.5* | 8.4 | 0.3 | 62.5*
